Data from article PMC12046021 (Nature Communications, 2025).

How the values were obtained:
PK study in mice = format: in vivo; details: male, ICR, mouse, plasma, po, 3 mg/kg
PK study in rats = format: in vivo; details: male, Sprague Dawley, rat, plasma, po, 3 mg/kg
IKZF2 [1] = target: T1, IKZF2 (Homo sapiens, UniProt Q96SW2+Q9UKS7); assay: IKZF2 HiBiT degradation assay in HEK293 cells; format: cell-based; details: for Dmax: HEK293, read-out: IKZF2 degradation Dmax
SALL4 = SALL4 (Homo sapiens, UniProt Q9UJQ4); assay: SALL4 HiBiT degradation assay in HEK293 cells; format: cell-based
Method in brief: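 Each HiBiT-tagged target construct was integrated into the FRT site by the FLP-IN system, and integration was checked by lytic HiBiT detection. Cells got test compound at 0.017 nM to 10 µM, with DMSO as vehicle control, for 6 h. HiBiT signal was then read by lytic luminescence detection. DC50 and Dmax came from a four-parameter dose-response fit.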

hERG channel = hERG channel (Homo sapiens, UniProt Q12809); assay: hERG channel inhibition, manual patch-clamp; format: cell-based
IL-2 = IL-2 production in Jurkat cells; format: cell-based, human; details: Jurkat stimulated with anti-CD3/CD28, bead-to-cell ratio 1:4
IKZF2 [2] = target: T1, IKZF2; assay: IKZF2 FACS assay in primary human Tregs; format: cell-based; details: read-out: IKZF2 degradation Dmax in human Treg cells
Method in brief: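 Thawed human PBMCs were resuspended in RPMI with 10% FBS and 1% P/S. They were treated with test compound at 0.05 nM to 1 μM, with DMSO as vehicle control, for 3 or 6 h. IKZF2 in Treg cells was then assessed by FACS under a defined gating strategy.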

T1 sequence (Q9UKS7 whole entry): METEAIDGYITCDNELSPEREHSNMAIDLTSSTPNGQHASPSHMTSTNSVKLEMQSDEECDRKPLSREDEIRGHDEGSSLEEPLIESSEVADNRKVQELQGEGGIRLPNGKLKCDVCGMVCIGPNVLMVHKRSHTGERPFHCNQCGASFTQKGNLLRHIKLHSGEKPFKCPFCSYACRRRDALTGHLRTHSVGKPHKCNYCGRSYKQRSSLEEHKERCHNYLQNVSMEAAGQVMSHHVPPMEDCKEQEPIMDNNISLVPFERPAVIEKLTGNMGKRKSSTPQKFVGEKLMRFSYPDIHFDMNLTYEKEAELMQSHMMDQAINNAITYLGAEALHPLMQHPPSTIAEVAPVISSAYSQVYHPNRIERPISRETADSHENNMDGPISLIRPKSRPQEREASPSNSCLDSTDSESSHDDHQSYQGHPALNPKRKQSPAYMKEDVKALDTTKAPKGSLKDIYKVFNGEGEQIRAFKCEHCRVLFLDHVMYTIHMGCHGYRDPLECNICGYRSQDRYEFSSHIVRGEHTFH
T1 sequence (Q96SW2 whole entry): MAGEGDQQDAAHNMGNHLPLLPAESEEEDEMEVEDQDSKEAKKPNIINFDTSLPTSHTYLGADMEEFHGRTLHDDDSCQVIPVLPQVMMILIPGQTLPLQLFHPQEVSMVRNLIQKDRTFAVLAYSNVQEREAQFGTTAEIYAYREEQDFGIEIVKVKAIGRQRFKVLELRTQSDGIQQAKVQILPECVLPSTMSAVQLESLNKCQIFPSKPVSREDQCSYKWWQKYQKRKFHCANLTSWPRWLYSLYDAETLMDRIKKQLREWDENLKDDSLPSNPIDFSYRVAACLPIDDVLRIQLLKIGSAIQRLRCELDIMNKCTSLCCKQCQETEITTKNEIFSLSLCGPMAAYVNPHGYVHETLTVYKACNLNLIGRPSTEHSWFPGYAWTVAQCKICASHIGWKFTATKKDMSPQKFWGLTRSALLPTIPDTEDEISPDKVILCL
T1 sequence (Q16531 whole entry partner): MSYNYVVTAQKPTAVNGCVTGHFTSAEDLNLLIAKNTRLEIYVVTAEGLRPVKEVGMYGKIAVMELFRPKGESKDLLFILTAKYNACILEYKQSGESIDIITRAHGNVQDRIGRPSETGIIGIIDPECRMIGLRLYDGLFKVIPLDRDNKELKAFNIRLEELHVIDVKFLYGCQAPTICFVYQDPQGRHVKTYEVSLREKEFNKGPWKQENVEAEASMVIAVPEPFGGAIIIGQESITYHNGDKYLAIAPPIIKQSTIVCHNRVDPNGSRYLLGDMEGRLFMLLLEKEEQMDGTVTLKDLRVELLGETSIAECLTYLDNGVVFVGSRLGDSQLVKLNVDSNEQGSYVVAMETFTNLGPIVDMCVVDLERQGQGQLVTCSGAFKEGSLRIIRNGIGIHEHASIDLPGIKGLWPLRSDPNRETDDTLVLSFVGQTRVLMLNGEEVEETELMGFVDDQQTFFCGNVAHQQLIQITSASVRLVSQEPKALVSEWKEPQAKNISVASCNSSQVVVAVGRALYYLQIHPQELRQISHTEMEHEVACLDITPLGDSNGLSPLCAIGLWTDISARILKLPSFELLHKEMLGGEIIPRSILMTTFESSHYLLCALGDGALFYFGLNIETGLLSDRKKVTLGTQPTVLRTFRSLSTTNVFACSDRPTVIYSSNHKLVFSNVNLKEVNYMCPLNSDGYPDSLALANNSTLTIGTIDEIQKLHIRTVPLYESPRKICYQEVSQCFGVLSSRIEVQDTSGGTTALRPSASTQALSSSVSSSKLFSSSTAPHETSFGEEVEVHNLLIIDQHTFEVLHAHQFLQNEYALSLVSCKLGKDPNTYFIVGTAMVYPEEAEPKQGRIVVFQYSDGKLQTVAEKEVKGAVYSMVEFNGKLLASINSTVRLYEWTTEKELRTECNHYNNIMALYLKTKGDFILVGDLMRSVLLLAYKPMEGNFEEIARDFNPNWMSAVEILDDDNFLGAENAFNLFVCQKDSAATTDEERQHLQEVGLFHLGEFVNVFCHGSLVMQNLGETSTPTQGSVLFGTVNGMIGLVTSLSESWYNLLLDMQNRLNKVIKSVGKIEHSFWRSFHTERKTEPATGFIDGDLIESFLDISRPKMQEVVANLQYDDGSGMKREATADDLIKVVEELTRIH
SALL4, sequence (Q96SW2 whole entry partner): as the sequence (Q96SW2 whole entry) above
SALL4, sequence (Q16531 whole entry partner): as the sequence (Q16531 whole entry partner) above
SALL4, sequence (Q9UJQ4 whole entry): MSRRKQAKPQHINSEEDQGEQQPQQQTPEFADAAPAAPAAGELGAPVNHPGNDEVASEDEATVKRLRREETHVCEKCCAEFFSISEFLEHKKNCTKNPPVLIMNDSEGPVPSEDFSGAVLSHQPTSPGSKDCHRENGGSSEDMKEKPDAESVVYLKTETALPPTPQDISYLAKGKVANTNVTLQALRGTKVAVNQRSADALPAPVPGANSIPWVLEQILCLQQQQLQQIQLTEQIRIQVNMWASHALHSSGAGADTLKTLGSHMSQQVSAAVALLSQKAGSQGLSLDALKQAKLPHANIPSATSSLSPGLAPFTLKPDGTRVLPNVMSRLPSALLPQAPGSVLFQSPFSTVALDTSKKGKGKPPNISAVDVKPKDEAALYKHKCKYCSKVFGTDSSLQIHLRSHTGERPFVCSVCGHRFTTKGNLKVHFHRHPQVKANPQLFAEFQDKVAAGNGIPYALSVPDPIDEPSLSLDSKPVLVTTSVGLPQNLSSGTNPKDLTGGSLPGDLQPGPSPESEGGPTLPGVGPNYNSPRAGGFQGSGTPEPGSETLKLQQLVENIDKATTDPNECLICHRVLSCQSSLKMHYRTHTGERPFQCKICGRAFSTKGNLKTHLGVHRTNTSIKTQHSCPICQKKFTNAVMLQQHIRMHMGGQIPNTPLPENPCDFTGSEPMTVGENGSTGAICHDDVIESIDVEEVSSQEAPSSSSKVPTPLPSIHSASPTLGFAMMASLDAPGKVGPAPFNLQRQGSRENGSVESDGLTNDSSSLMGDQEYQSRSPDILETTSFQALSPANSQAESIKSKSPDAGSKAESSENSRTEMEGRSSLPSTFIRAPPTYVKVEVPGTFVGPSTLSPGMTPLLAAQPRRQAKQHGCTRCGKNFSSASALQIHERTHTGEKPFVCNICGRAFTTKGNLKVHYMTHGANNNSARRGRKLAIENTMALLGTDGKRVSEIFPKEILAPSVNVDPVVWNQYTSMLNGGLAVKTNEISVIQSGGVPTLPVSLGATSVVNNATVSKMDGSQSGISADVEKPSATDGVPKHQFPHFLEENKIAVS
hERG channel, sequence (Q12809 whole entry): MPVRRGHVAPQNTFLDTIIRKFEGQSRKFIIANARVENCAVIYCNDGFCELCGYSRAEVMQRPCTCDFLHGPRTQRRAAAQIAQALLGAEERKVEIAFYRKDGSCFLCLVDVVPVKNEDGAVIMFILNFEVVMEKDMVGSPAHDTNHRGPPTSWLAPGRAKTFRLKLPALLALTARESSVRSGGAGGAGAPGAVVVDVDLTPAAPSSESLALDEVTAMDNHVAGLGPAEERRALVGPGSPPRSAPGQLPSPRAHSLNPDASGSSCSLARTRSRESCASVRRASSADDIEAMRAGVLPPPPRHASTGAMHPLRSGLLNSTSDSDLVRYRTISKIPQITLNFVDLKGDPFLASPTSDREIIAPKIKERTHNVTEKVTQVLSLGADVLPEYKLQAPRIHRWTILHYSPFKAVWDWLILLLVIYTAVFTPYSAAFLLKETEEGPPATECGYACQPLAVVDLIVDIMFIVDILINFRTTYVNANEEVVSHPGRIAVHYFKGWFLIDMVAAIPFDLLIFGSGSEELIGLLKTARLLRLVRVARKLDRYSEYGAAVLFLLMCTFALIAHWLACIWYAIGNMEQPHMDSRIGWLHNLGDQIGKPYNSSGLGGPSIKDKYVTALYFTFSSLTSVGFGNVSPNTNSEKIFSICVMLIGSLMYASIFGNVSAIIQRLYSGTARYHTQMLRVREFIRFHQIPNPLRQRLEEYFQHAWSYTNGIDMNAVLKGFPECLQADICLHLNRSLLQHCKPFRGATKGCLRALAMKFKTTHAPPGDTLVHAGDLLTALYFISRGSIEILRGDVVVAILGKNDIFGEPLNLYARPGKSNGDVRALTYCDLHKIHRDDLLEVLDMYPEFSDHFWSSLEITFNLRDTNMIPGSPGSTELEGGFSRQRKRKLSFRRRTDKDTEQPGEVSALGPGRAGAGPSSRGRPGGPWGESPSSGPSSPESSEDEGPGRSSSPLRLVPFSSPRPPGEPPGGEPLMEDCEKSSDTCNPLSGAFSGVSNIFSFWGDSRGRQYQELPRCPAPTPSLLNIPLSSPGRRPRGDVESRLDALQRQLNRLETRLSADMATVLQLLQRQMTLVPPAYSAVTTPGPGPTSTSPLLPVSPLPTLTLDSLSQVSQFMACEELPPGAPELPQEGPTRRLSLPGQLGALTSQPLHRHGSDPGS

Row | Compound | Dmax (IKZF2 [1]) [%] | other results
1 | O=C1CCC(N2Cc3c(ccc4c3OCC43CCN(Cc4ccccc4)CC3)C2=O)C(=O)N1 (stereo not drawn) [Compound 5] | – | AUC (PK study in mice): 1340 ng·h/mL; AUC (PK study in rats): 1170 ng·h/mL
2 | O=C1CCC(N2Cc3c(ccc4c3OCC43CCC(Oc4ccccc4)CC3)C2=O)C(=O)N1 (stereo not drawn) [Compound 7] | 38 | –
3 | O=C1CCC(N2Cc3c(ccc4c3OCC43CCN(Cc4ccsc4)CC3)C2=O)C(=O)N1 (stereo not drawn) [Compound 15] | 84 | –
4 | O=C1CCC(N2Cc3c(ccc4c3OCC43CCCN(Cc4ccccc4)CC3)C2=O)C(=O)N1 (stereo not drawn) [Compound 9] | 17 | –
5 | O=C1CCC(N2Cc3c(ccc4c3OCC43CCN(CC4CCCCC4)CC3)C2=O)C(=O)N1 (stereo not drawn) [Compound 13] | 69 | –
6 | O=C1CCC(N2Cc3c(ccc4c3OCC43CCN(Cc4ccccc4)CC3(F)F)C2=O)C(=O)N1 (stereo not drawn) [Compound 12] | 68 | –
7 | O=C1CCC(N2Cc3cc(C4CCN(Cc5ccccc5)CC4)ccc3C2=O)C(=O)N1 (stereo not drawn) [DKY709] | 73 | time to reach maximal IKZF2 degradation (Dmax plateau) (IKZF2 [1]; IKZF2 HiBiT, HEK293): > 6 h; DC50 (IKZF2 [1]; read-out: IKZF2 degradation DC50, HiBiT, HEK293, 6 h): 1.5 nM; Dmax (SALL4; HEK293, read-out: SALL4 degradation Dmax): 55%; DC50 (SALL4; read-out: SALL4 degradation DC50, HiBiT, HEK293, 6 h): 4.9 nM; hERG inhibition IC30 (hERG channel): 3000 nM; IL-2 concentration in the supernatant (in words) (IL-2): increase in IL-2 concentration in the supernatant; Dmax (IKZF2 [2]): 73%
8 | O=C1CCC(N2Cc3c(ccc4c3OCCC43CCN(Cc4ccccc4)CC3)C2=O)C(=O)N1 (stereo not drawn) [Compound 10] | 39 | –
9 | O=C1CCC(N2Cc3c(ccc4c3OCC43CCN(Cc4ccccc4)C3)C2=O)C(=O)N1 (stereo not drawn) [Compound 8] | 33 | –
10 | O=C1CCC(N2Cc3c(ccc4c3OCC43CCN(Cc4ccccn4)CC3)C2=O)C(=O)N1 (stereo not drawn) [Compound 14] | 64 | –
